Measured values gathered from unrelated publications.
Target: Cyclin-dependent kinase-like 5 (CDKL5, Homo sapiens, UniProt O76039)
One construct used (O76039 1-960): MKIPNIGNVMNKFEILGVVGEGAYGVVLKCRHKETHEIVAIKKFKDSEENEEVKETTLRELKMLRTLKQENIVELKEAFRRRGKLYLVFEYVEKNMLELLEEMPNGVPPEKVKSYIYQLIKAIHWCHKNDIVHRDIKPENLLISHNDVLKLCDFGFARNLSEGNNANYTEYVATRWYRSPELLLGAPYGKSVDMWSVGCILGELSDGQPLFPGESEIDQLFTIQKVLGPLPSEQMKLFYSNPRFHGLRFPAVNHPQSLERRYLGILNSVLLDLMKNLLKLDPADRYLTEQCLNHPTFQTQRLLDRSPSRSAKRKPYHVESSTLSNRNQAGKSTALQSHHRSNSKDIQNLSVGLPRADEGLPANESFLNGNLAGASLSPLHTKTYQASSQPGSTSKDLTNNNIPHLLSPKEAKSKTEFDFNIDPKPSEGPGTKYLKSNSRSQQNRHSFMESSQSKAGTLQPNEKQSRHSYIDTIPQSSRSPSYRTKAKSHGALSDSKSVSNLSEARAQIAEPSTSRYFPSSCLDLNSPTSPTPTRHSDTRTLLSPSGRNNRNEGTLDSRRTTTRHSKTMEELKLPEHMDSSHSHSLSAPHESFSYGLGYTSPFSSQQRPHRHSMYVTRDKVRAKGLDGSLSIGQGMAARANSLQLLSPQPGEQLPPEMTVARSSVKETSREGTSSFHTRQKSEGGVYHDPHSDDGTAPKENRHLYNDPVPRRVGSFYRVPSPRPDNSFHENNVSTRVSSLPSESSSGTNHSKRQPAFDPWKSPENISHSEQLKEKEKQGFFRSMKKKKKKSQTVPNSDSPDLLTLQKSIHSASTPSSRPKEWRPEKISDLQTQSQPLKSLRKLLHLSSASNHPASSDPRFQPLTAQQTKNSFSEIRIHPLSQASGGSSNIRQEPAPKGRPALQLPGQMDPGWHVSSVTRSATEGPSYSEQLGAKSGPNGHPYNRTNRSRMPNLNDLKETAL

`c1cncc(-c2cccc(Nc3nccc(NC4CCCCC4)n3)c2)c1` gave a remaining binding of 38% (binding, competition with immobilised ligand; 10 µM).
`CC(C)CC(=O)N1CCc2nc(-c3ccc(Br)cc3)nc(N(C)Cc3ccccc3)c2C1` gave a remaining binding of 100% (cell-free assay, competition with immobilised ligand; 0.1 µM).
`CN(C)c1nccc(-c2cnn3ncccc23)n1` has a remaining binding of 100% (binding; 1 µM).
With `Cc1nccc(COC(=O)N2C[C@@H]3[C@@H](CNC(=O)c4ccc5[nH]nnc5c4)[C@@H]3C2)n1` the remaining binding was 87% (cell-free assay, competition with immobilised ligand; 1 µM).
For `O=C(c1ccc(Nc2ncc(Cl)c(-c3cc4ccccc4s3)n2)cc1)N1CCC(N2CCCC2)CC1`, the remaining binding was 32% (binding, competition with immobilised ligand; 1 µM).
For `C[C@@H](c1cccc(C#N)c1)n1cc(Cl)cc(C(N)=O)c1=N`, the remaining binding was 89% (binding, competition with immobilised ligand; 1 µM).
`O=C(c1ccc(Nc2ncc(Cl)c(-c3ccc(Cl)s3)n2)cc1)N1CCC(N2CCCC2)CC1` has a remaining binding of 26% (binding, competition with immobilised ligand; 1 µM).
`CNCc1ccccc1-c1csc([C@@H](C)Nc2nc(C)nc3cc(OC)c(OC)cc23)c1` has a remaining binding of 94% (cell-free assay, competition with immobilised ligand; 1 µM).
With `C[C@@H](c1ccc(-n2cnc3c(N)ncnc32)cc1)N1CCc2nn(C)c(Cc3ccccc3)c2C1=O` the remaining binding was 71% (binding, competition with immobilised ligand; 0.1 µM).
The remaining binding of `C=CC(=O)N1CCC(C(=O)NCC(=O)N2CCN(c3nc(-c4cnc(N)nc4C(F)F)nc(N4CCOCC4)n3)CC2)CC1` is reported as 100% (binding, competition with immobilised ligand; 1 µM).
For `CN(CCCC(F)(F)F)c1nccc(-c2cnn3ncccc23)n1`, the remaining binding was 100% (binding; 1 µM).
With `O=C(Nc1c[nH]nc1C(=O)NC1CCNCC1)c1cc(F)cc(F)c1` the remaining binding was 0.2% (binding, competition with immobilised ligand; 1 µM).
For `COc1ccnn2ncc(-c3ccnc(N(C)C)n3)c12`, the remaining binding was 86% (binding; 1 µM).
`O=C(NS(=O)(=O)c1ccc(NCC2CCOCC2)c([N+](=O)[O-])c1)c1ccc(N2CCN(Cc3ccc(C(F)(F)F)cc3-c3ccc(Cl)cc3)CC2)cc1Oc1cnc2[nH]ccc2c1` gave a remaining binding of 74% (cell-free assay, competition with immobilised ligand; 1 µM).
`C[C@H]1CCN(c2nccc(-c3cnn4ncccc34)n2)C1` has a remaining binding of 100% (binding; 1 µM).
`O=C(c1ccc(Nc2nccc(-c3cc4ccccc4s3)n2)cc1)N1CCC(N2CCCC2)CC1` has a remaining binding of 91% (binding, competition with immobilised ligand; 1 µM).
For `N[C@@H]1CCN(c2nccc(-c3cnn4ncccc34)n2)C1`, the remaining binding was 100% (binding; 1 µM).
The remaining binding of `CNC(=O)[C@@H]1CC[C@@H](n2c(-c3ccc4cnccc4c3)nc3ccc(C(=O)NCc4cccc(C(N)=O)c4)cc32)C1` is reported as 100% (binding, competition with immobilised ligand; 1 µM).
`CCS(=O)(=O)c1cc2cc(C[C@](O)(CC(C)(C)c3ccc(F)cc3C(N)=O)C(F)(F)F)[nH]c2cn1` gave a remaining binding of 100% (cell-free assay, competition with immobilised ligand; 1 µM).
`CN(c1nccc(-c2cnn3ncccc23)n1)C1CC1` gave a remaining binding of 100% (binding; 1 µM).
